Results: PMC3625046 (Bioorganic & medicinal chemistry letters, 2013)
pIC50: −log10 of the molar value.

How the values were obtained:
[1] = tested on: human foreskin fibroblasts; experiment: Toxicity to human foreskin fibroblasts; format: cell-based
[2] = tested on: T. gondii (Pru strain expressing firefly luciferase); experiment: T. gondii murine infection model; format: in vivo, mice
Method in brief: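 Mice infected intraperitoneally with 2x10⁴ Pru-strain T. gondii tachyzoites expressing firefly luciferase. Animals imaged daily by bioluminescence after intraperitoneal luciferin (3mg). Parasite burden in treated mice compared with a DMSO control group on day 6 post-infection. Three separate replicate experiments, analysed singly and pooled; ANOVA with group and run as factors.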

[3] = tested on: P. falciparum strain D6 (CDC/Sierra Leone); experiment: SYBR Green assay, P. falciparum strain D6; format: cell-based, Plasmodium falciparum; details: chloroquine sensitive D6 strain
[4] = tested on: P. falciparum strain TM91C235 (WRAIR, Thailand; chloroquine resistant); experiment: SYBR Green assay, P. falciparum strain C235; format: cell-based, Plasmodium falciparum
[5] = target: T1, Toxoplasma gondii enoyl reductase (TgENR) (Toxoplasma gondii, UniProt Q6UCJ9); experiment: TgENR enzyme assay; format: biochemical; details: read-out: Inhibition (%) at 1 µM
T1 sequence (Q6UCJ9 28-417): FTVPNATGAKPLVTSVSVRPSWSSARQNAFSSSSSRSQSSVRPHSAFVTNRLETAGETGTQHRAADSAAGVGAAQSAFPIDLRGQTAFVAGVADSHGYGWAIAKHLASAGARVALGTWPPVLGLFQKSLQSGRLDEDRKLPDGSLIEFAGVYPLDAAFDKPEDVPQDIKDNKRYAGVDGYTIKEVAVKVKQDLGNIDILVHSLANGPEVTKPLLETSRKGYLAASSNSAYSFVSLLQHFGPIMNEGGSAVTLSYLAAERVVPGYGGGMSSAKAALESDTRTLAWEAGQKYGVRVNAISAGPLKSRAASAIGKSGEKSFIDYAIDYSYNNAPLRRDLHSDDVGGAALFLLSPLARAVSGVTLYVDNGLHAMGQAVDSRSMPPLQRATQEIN

[6] = tested on: Toxoplasma gondii; details: read-out: IC50, growth of T. gondii parasites; cited from earlier work

SMILES | Toxicity [1] [µM] | also measured
Oc1cc(Cl)ccc1Oc1ccc2ccccc2c1 [Compound 2] | >10 | –
Oc1cc(Cl)ccc1Oc1ccc(C(F)(F)F)cc1Cl [Compound 3] | >10 | –
CN1CCN(c2ccc(Oc3ccc(Cl)cc3O)cc2)CC1 [Compound 5a] | >10 | –
Oc1cc(Cl)ccc1Oc1ccc(N2CCOCC2)cc1 [Compound 5b] | >10 | –
CC(=O)N1CCN(c2ccc(Oc3ccc(Cl)cc3O)cc2)CC1 [Compound 5c] | >10 | efficacy at lower dose ([2]; 50mg/kg): not effective; toxicity in infected mice ([2]; 75mg/kg, by the seventh day after infection): toxic; solubility of higher dose ([2]; 100mg/kg): not completely soluble; activity against P. falciparum D6 [3]: inactive; activity against P. falciparum C235 [4]: inactive
CN1CCN(Cc2ccc(Oc3ccc(Cl)cc3O)cc2)CC1 [Compound 5d] | >10 | –
O=S(=O)(c1ccc(Oc2ccc(Cl)cc2O)cc1)N1CCCC1 [Compound 7a] | >10 | –
O=S(=O)(c1ccc(Oc2ccc(Cl)cc2O)cc1)N1CCCCC1 [Compound 7b] | >10 | –
Cn1cc(C(=O)Nc2ccc(Cl)cc2O)c(C(F)(F)F)n1 [Compound 10] | >10 | –
CNC(=O)c1ccc(Oc2ccc(Cl)cc2O)o1 [Compound 14a] | >10 | –
Cc1cc(NC(=O)c2ccc(Oc3ccc(Cl)cc3O)o2)no1 [Compound 14b] | >10 | –
CC(=O)N1CCN(C(=O)c2ccc(Oc3ccc(Cl)cc3O)o2)CC1 [Compound 14c] | >10 | –
O=C(O)c1ccc(Oc2ccc(Cl)cc2O)s1 [Compound 16] | >10 | –
CC(C)(C)OC(=O)N1CCN(C(=O)c2ccc(Oc3ccc(Cl)cc3O)s2)CC1 [Compound 17b] | >10 | –
O=C(c1ccc(Oc2ccc(Cl)cc2O)s1)N1CCNCC1 [Compound 17c] | >10 | –
CC(=O)N1CCN(Cc2ccc(Oc3ccc(Cl)cc3O)s2)CC1 [Compound 18] | >10 | –
Oc1cc(Cl)ccc1Oc1ccc2ncccc2c1 [Compound 19] | >10 | –
Oc1cc(Cl)ccc1Oc1ccc(Cl)cc1Cl [Triclosan] | >10 | inhibition at 1 µM [5]: 98%; pIC50 [6]: ~6.70
